Compounds with a hit are over-represented: about 2.1% of the library has one in this group of screens.
HCV NS3 hel inh: inhibitors of Hepatitis C virus NS3 helicase. NS3 helicase DNA unwinding, Cy5 molecular beacon fluorescence. inhibition, % at 10.9 µM. 290,000 compounds, 0.56% hits. AID 1800;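 active = inhibition above the mean of all tested compounds plus 3 SD, set per campaign, cut at about 35% in these data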
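test system = hepatitis C virus NS3 helicase domain fragment enzyme | reagent = annealed dual-labelled DNA beacon duplex, ATP-started | times = 1 h at 25 °C | detection = Cy5 fluorescence, 0 and 60 min reads | read-out basis = percent inhibition from t60/t0 fluorescence ratio | control set = DMSO and thioflavine S | replication = one well per compound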
eIF4H inh: inhibitors of RNA binding by human eIF4H | Q15056 | eIF4H fluorescence polarization binding assay | inhibition, % at 35 µM | 290,000 compounds, 0.94% hits | AID 2012;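 note: calls also rest on retests at 20 µM and on dose response follow-up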
PABP FP inh: PABP-poly(A) binding inhibition. P11940. PABP-poly(A) RNA binding, fluorescence polarization. inhibition, % at 35 µM. 290,000 compounds, 1% hits. AID 2014;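 note: calls also rest on retests at 20 µM and on dose response follow-up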
Target sequence (P11940 whole entry, looked up): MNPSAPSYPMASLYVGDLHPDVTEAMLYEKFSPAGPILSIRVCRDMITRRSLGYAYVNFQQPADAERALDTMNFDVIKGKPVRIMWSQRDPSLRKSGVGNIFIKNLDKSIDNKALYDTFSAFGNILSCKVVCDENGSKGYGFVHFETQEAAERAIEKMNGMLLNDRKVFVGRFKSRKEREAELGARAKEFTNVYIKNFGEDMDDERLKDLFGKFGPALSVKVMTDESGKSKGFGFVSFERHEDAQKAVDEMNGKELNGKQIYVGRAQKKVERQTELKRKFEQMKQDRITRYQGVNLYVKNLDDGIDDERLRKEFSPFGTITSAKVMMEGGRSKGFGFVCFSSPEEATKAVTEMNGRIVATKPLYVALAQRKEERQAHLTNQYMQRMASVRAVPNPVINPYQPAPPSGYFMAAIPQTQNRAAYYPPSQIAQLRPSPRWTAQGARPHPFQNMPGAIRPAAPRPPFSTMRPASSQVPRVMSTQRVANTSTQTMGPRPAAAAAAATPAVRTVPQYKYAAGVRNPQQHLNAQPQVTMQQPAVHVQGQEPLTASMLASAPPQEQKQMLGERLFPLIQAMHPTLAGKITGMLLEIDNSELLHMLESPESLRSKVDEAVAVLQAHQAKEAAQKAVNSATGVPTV
EBNA-1 inhibitor: blocks EBNA-1 binding to DNA. EBNA-1 DNA binding, fluorescence polarization. inhibition, % at 14.8 µM. 300,000 compounds, 0.34% hits. AID 1950; in the data active = inhibition above about 28%
PABP1 MLLE inh: inhibitors of microRNA-mediated deadenylation, human PABP1 MLLE binding; P11940; AID 588489; GST-MLLE / FITC-PAM2 fluorescence polarization; inhibition, % at 20 µM; 360,000 compounds, 0.36% hits; in the data active = inhibition above about 35%, passing the limit was not always enough
ZTA counter: counter-screen for EBNA-1 inhibitors: inhibitors of Epstein-Barr virus ZTA | ZTA-DNA binding, fluorescence polarization | AID 2234 | P03206 | inhibition, % at 11 µM | 320,000 compounds, 0.15% hits; in the data active = inhibition above about 33%
Of the large screens only hits and unclear results are named; the others gave an inactive call. Unless noted, the rule behind the calls is not given here.

CCOC(=O)c1c(NC(=O)CSc2n[nH]c(-c3ccco3)n2)sc(C)c1C	none
O=[N+]([O-])c1ccc(/C=N/Nc2ncc(Br)cn2)cc1	none (no result: EBNA-1 inhibitor, ZTA counter)
Cc1cc(Nc2ccc(F)cc2Cl)n2nc(C)nc2n1	none
COC(=O)c1ccc(C2/C(=C(\O)c3ccc4c(c3)OCCO4)C(=O)C(=O)N2CCCN2CCOCC2)cc1 (stereo not given)	none
CC1OC(OCC2OC(Oc3c(-c4ccc(O)cc4)oc4cc(O)cc(O)c4c3=O)C(O)C(O)C2O)C(O)C(O)C1O (stereo not given)	eIF4H inh inconclusive, PABP FP inh inconclusive
CC(=O)Nc1ccc(CN(C)c2c(C)nc3ccc(C(=O)NCCCn4ccnc4)cn23)cc1	none (no result: HCV NS3 hel inh, eIF4H inh, PABP FP inh, EBNA-1 inhibitor, ZTA counter)
COc1ccc([C@H]2CC(=O)C=C(c3cccc(Cl)c3O)C2)cc1OC	none (no result: HCV NS3 hel inh, eIF4H inh, PABP FP inh, EBNA-1 inhibitor)
CS(=O)(=O)Nc1ccc(C2=NN(S(=O)(=O)c3ccc(F)cc3)C(c3ccco3)C2)cc1 (stereo not given)	eIF4H inh active
Cc1ccc2nnnc(-c3ccccc3)c2c1	EBNA-1 inhibitor 38, ZTA counter 35
N#C/C(=C/c1ccco1)C(N)=S	eIF4H inh 57, PABP FP inh 52
COc1ccc(CCNC(=O)CS(=O)(=O)Cc2nc(-c3ccccc3Cl)oc2C)cc1OC	none
O=C1C(Cl)=C(NCCc2ccccc2)C(=O)c2ccccc21	PABP1 MLLE inh 40.4 (no result: HCV NS3 hel inh, eIF4H inh, PABP FP inh, EBNA-1 inhibitor, ZTA counter)
O=c1c2cc(Cl)ccc2[nH]c(=S)n1Cc1ccco1	none
Cc1sc2ncnc(Nc3ccc(N4CCOCC4)cc3)c2c1-c1ccccc1	eIF4H inh inconclusive, PABP FP inh 120
CSc1ccc(C2Nc3cccc4cccc(c34)N2)cc1	eIF4H inh 90, PABP FP inh 26
COc1ccc(C(=O)NCc2ccc3c(c2)cc(C)n3C)cc1	PABP1 MLLE inh 51
CC(C)c1nnc(SCC(=O)NCCC2=CCCCC2)n1N	PABP1 MLLE inh 42.1
CCc1nc(SCC(=O)c2ccc3c(c2)OCCO3)c2ccccc2n1	none
COc1cc2c(cc1NC(=O)CSc1ccccc1)oc1ccccc12	ZTA counter 33
O=c1c2ccccc2nnn1-c1ccc(Br)cc1	none
O=C(O)c1ccc(O)c(O)c1	none
CC1(C)CC(=O)C=C(Nc2ccccc2N)C1	none
Cc1cc2cc(CNC(=O)COc3ccccc3)ccc2n1C	PABP1 MLLE inh 50
CCc1cc2c(=O)[nH]c(N3CCOCC3)nc2s1	none
COc1ccc(/C=C2\Sc3ccc(C(=O)N4CCCC4)cc3N(C)C2=O)cc1OC	PABP1 MLLE inh 38 (no result: eIF4H inh, PABP FP inh)
CCc1c(O)nc(SCC(=O)N2CCc3cc(OC)c(OC)cc3[C@@H]2C)[nH]c1=O	PABP1 MLLE inh 43
CCOC(=O)c1ccc(NC(=O)CN(C)S(=O)(=O)c2ccc(Br)s2)cc1	none
Cc1cccc(N=Cc2cc3c(cc2[N+](=O)[O-])OCO3)c1	eIF4H inh 62, PABP FP inh 21
O=C1NC(c2ccccc2)(C(F)(F)F)SC2=CCCCCN12 (stereo not given)	PABP1 MLLE inh 42
O=C(CCN1CCC2CCC(C2)C1)c1ccccc1 (stereo not given)	PABP1 MLLE inh 42 (no result: HCV NS3 hel inh, eIF4H inh, PABP FP inh, EBNA-1 inhibitor, ZTA counter)
CC(=O)c1c(N2CCN(c3ccccn3)CC2)nc(=S)n(-c2ccccc2)c1C	eIF4H inh inconclusive, PABP FP inh 1.9
CC(=O)/C(N=Nc1nc2c([nH]1)c(=O)n(C)c(=O)n2C)=C(\C)O	PABP1 MLLE inh 54.7
COc1ccc(Cl)cc1NC(=S)Nc1ccccc1F	PABP1 MLLE inh 40.9
Cc1cc2cc(CNC(=O)c3ccco3)ccc2n1C	eIF4H inh 53, PABP FP inh 33 (no result: HCV NS3 hel inh)
CC1=C(C(=O)O)N2C(=O)C(NC(=O)c3ccc(F)cc3)C2SC1 (stereo not given)	PABP1 MLLE inh 43 (no result: HCV NS3 hel inh, eIF4H inh, PABP FP inh, EBNA-1 inhibitor)
Cc1cc(=O)[nH]c(SCC(=O)Nc2ccc(S(N)(=O)=O)cc2)n1	eIF4H inh 63, PABP FP inh active
Cc1cc(=O)n(CC(C)C)c(O)c1C#N	eIF4H inh 119.2, PABP FP inh 67.8
CC(=O)c1c(N2CCN(c3cccc(Cl)c3)CC2)nc(=S)n(-c2ccccc2)c1C	eIF4H inh 84.4, PABP FP inh 98.7
CC(=O)Nc1cc(OC(C)=O)c2nonc2c1OC(C)=O	ZTA counter 70
CCOC(=O)c1sc(N=NC2=C(O)CC(C)(C)CC2=O)c(C(=O)OCC)c1C	eIF4H inh 60

Bioassay records (PubChem)
